Experimental data taken from ChEMBL document CHEMBL3108762, “Novel pyridazinone inhibitors for vascular adhesion protein-1 (VAP-1): old target-new inhibition mode” (J Med Chem, 2013).
The source made the active and inactive calls. The rule behind the calls is not given here.

Legend:
[1] = biological target: T1, Diamine oxidase [copper-containing] (Sus scrofa) (UniProt Q9TRC7); test: Inhibition of pig kidney DAO at 100 uM
T1 sequence (whole entry): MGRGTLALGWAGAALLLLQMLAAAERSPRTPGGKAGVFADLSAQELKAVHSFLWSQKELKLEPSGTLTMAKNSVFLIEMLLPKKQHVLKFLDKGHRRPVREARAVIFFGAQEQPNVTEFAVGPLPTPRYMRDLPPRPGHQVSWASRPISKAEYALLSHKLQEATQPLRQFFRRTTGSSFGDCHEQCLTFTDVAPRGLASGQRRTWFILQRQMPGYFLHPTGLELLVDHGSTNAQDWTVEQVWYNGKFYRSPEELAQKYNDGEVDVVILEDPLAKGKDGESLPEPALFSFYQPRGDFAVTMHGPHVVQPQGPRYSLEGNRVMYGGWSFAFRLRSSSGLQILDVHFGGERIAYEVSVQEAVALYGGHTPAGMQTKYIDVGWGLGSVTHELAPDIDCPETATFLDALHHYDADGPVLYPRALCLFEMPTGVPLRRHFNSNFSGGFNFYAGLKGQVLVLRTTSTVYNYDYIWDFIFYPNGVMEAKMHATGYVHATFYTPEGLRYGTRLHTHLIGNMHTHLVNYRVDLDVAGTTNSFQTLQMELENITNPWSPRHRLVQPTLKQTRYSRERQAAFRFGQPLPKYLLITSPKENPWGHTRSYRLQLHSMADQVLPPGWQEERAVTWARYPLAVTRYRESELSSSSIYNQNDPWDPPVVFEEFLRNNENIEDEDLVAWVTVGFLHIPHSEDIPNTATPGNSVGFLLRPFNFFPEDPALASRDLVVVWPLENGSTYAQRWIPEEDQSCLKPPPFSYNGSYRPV

[2] = biological target: T2, Amine oxidase [copper-containing] 3 (Homo sapiens, UniProt Q16853); test: Binding affinity to human recombinant VAP-1 by surface plasmon resonance analysis
T2 sequence (Q16853 whole entry): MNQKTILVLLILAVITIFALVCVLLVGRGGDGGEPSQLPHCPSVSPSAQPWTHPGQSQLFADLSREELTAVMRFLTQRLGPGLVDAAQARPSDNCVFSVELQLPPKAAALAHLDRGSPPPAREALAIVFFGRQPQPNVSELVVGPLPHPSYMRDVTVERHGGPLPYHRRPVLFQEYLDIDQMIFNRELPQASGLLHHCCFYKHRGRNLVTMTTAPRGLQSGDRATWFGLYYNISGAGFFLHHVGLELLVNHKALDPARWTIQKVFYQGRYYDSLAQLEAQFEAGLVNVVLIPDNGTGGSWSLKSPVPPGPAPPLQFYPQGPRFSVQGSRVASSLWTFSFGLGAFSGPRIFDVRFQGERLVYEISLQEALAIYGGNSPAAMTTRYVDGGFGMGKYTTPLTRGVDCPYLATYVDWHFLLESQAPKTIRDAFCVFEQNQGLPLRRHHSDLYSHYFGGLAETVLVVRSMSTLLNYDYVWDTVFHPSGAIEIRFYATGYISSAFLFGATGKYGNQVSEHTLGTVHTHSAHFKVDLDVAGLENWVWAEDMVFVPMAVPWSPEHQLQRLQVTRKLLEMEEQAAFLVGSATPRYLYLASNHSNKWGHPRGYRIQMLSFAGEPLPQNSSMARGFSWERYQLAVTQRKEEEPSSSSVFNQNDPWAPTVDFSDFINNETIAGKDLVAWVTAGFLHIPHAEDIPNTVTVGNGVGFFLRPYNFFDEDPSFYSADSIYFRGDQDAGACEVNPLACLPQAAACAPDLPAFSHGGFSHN
In short: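 Surface plasmon resonance binding kinetics: recombinant purified VAP-1 amine-coupled to a CM5 chip after preconcentration in 10 mM Na acetate pH 4.4 with 10 μM CuCl2.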

Cavia porcellus = organism: Cavia porcellus; test: Inhibition of guinea pig VAP-1
[3] = biological target: T3, Amine oxidase [copper-containing] 3 (Rattus norvegicus) (UniProt O08590); test: Inhibition of rat VAP-1
T3 sequence (whole entry): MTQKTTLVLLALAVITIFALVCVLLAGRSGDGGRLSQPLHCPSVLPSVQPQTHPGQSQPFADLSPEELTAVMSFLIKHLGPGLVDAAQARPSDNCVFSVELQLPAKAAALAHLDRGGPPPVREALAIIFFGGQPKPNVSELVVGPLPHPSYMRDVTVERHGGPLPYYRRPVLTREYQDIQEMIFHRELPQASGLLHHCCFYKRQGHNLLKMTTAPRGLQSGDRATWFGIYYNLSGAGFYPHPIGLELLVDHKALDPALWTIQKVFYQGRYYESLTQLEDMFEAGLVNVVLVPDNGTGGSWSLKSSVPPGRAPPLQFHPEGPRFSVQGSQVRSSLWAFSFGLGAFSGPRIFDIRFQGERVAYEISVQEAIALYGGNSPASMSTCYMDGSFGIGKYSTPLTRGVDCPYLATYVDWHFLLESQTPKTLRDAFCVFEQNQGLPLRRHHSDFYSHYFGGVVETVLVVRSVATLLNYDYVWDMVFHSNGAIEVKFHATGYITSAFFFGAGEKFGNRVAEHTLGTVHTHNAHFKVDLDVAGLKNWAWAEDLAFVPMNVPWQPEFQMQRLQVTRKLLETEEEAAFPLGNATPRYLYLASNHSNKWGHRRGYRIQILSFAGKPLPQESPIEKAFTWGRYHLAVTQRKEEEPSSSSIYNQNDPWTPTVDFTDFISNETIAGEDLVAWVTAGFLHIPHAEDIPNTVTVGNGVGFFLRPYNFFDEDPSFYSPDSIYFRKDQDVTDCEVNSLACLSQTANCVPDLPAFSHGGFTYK

Rattus norvegicus = organism: Rattus norvegicus; test: Inhibition of rat liver MAO using vanillic acid/tyramine as substrate at 100 uM incubated for 30 mins prior to tyramine addition measured after 1 hr by spectrophotometry
In short: (§1)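 Peroxidase-coupled colorimetric assay as for VAP-1, with 1 mM vanillic acid in place of 2,4-dichlorophenol and 0.5 mM tyramine (final) as substrate. Conditions: 0.2 M potassium phosphate pH 7.6, 500 μM 4-aminoantipyrine, 4 U/ml HRP, 30 min preincubation at 37 °C, then 1 h at 37 °C; A490 read. Enzymes: purified human MAO-A or MAO-B from baculovirus-infected BTI insect cells, or total MAO-A/B extracted from rat liver mitochondria. Single-concentration percent inhibition.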

[4] = Inhibition of cynomolgus monkey recombinant VAP-1 transfected in CHO cells using 2,4-dichlorophenol/benzylamine as substrate incubated for 30 mins prior to benzylamine addition measured after 1 hr by spectrophotometry; type: cell-based, Macaca fascicularis
In short: (§2)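 Coupled colorimetric H2O2 assay with lysate of CHO cells stably expressing full-length VAP-1 of the listed species, dosed to give 0.6 A490/h. Conditions: 0.2 M potassium phosphate pH 7.6, 1 mM 2,4-dichlorophenol, 500 μM 4-aminoantipyrine, 4 U/ml HRP, inhibitor 1 nM–50 μM. Preincubated 30 min at 37 °C, then 1 mM benzylamine (final) for 1 h at 37 °C; A490 read, background-corrected, percent inhibition versus control, IC50 fitted; mean of two to six experiments ± SE.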

Cricetinae = test: Inhibition of hamster VAP-1
[5] = biological target: T4, Amine oxidase [copper-containing] 3 (Mus musculus) (UniProt O70423); test: Inhibition of mouse recombinant VAP-1 transfected in CHO cells using 2,4-dichlorophenol/benzylamine as substrate at 1 nM to 50 uM incubated for 30 mins prior to benzylamine addition measured after 1 hr by spectrophotometry; type: cell-based; in short: as §2
T4 sequence (whole entry): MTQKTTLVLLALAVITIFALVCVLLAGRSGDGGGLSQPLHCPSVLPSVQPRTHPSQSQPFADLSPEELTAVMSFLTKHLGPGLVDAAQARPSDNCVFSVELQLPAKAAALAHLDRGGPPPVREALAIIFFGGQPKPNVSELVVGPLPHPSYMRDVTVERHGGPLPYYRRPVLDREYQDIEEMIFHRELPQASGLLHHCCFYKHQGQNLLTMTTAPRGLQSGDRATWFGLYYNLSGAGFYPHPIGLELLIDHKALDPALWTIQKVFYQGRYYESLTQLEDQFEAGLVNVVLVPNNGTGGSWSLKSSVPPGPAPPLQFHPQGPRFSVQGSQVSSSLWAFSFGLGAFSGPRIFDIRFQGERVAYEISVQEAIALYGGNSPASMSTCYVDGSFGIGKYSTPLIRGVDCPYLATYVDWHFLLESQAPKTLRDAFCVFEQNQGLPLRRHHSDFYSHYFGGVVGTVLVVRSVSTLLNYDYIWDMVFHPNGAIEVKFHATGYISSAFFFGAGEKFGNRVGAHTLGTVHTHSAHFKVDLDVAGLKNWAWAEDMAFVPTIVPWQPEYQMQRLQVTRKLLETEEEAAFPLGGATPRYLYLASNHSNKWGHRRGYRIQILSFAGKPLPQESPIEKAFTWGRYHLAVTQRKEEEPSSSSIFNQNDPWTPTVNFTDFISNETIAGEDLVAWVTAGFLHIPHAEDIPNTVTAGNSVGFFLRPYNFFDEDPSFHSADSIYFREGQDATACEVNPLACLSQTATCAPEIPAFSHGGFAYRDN

[6] = biological target: T2, Amine oxidase [copper-containing] 3; test: Inhibition of human recombinant VAP-1 transfected in CHO cells using 2,4-dichlorophenol/benzylamine as substrate incubated for 30 mins prior to benzylamine addition measured after 1 hr by spectrophotometry; type: cell-based; in short: as §2
MAO-B = biological target: T5, MAO-B (Homo sapiens, UniProt P27338); test: Inhibition of human recombinant MAO-B expressed in baculovirus infected BTI insect cells using vanillic acid/tyramine as substrate at 20 uM incubated for 30 mins prior to tyramine addition measured after 1 hr by spectrophotometry; details: probe tyramine (with vanillic acid); in short: as §1
T5 sequence (P27338 whole entry): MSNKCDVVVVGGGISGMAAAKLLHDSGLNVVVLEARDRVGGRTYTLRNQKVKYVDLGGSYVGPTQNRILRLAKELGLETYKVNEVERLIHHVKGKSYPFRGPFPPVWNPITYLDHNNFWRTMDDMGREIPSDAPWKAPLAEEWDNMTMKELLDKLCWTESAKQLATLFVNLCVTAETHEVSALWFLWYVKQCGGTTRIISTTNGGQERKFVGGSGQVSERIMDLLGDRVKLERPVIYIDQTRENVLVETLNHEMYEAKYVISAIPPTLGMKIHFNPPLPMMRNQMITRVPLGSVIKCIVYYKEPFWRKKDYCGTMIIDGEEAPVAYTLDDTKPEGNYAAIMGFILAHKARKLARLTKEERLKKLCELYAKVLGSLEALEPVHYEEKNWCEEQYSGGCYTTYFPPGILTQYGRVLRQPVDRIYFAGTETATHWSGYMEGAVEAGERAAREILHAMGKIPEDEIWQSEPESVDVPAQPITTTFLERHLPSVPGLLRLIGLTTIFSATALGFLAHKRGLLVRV

MAO-A = biological target: T6, MAO-A (Homo sapiens, UniProt P21397); test: Inhibition of human recombinant MAO-A expressed in baculovirus infected BTI insect cells using vanillic acid/tyramine as substrate at 20 uM incubated for 30 mins prior to tyramine addition measured after 1 hr by spectrophotometry; details: probe tyramine (with vanillic acid); in short: as §1
T6 sequence (P21397 whole entry): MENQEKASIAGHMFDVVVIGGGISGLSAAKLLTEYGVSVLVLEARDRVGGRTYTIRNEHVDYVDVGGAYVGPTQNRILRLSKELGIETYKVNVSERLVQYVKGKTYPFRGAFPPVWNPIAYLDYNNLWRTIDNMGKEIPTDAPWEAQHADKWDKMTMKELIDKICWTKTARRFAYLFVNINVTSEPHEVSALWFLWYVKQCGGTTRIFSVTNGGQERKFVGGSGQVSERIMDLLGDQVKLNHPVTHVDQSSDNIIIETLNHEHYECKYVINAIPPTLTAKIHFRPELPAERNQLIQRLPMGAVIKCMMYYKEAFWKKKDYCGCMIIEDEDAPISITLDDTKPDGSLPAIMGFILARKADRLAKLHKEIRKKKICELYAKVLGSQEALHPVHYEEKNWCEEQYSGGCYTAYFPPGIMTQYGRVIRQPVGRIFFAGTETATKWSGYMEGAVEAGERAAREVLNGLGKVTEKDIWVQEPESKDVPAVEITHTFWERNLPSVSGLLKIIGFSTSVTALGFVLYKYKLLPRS

[7] = biological target: T1, Diamine oxidase [copper-containing] (Sus scrofa); test: Inhibition of pig kidney DAO at 50 uM

| inhibition [1] | Kd [2] | inhibition (Cavia porcellus) | inhibition [3] | inhibition (Rattus norvegicus) | IC50 [4] | inhibition (Cricetinae) | inhibition [5] | IC50 [6] | Structure (SMILES) | inhibition at 1 h, 20 µM (MAO-B) | inhibition at 1 h, 20 µM (MAO-A) | inhibition [7] |
| --- | --- | --- | --- | --- | --- | --- | --- | --- | --- | --- | --- | --- |
| 30% | 200 nM | inactive | inactive | 8% | 250 nM | inactive | 10% | 290 nM | CC(C)Nc1cc(=O)n(-c2ccccc2)nc1-c1nc[nH]n1 |  |  |  |
| 40% | 170 nM | inactive | inactive | 3% | 130 nM | inactive | 24% | 71 nM | O=c1cc(NC2CCCCC2)c(-c2nc[nH]n2)nn1-c1ccccc1 | 13% | 4% |  |

| Structure (SMILES) | inhibition [1] | Kd [2] | inhibition (Cavia porcellus) | inhibition [3] | inhibition (Rattus norvegicus) | IC50 [4] | inhibition (Cricetinae) | inhibition [5] | IC50 [6] | inhibition at 1 h, 20 µM (MAO-B) | inhibition at 1 h, 20 µM (MAO-A) | inhibition [7] |
| --- | --- | --- | --- | --- | --- | --- | --- | --- | --- | --- | --- | --- |
| CN1CCN(c2ccc(Nc3cc(=O)n(-c4ccc(Cl)cc4)nc3-c3nc[nH]n3)cc2)CC1 |  |  | inactive | inactive | 18% | 26 nM | inactive | 23% | 20 nM | 1% | 3% | 36% |
